Test results from ChEMBL document CHEMBL3745617 (J Med Chem, 2015).
Calls of active or inactive are those of the source. The rule behind the calls is not given here.

Assays:
[1] = target: Receptor-type tyrosine-protein kinase FLT3 (Homo sapiens) (UniProt P36888); conditions: MOLM-14, 0.03 to 3 uM
MV4-11 [2] = test: Antiproliferative activity against human MV4-11 cells after 72 hrs by CelltiterGlo assay; format: functional; conditions: MV4-11, 72 h
[3] = Antiproliferative activity against human U937 cells after 72 hrs by CelltiterGlo assay; format: functional; conditions: U-937, 72 h
[4] = tested on: Receptor-type tyrosine-protein kinase FLT3 (Homo sapiens), P36888 [D835H]; conditions: BaF3
[5] = AUC (0 to t) in Sprague-Dawley rat at 1 mg/kg, iv; format: ADME, organism-based; conditions: in vivo
[6] = target: Tyrosine-protein kinase Lck (Homo sapiens) (UniProt P06239); test: Inhibition of LCK (unknown origin) assessed as remaining activity at 1 uM relative to control
In short: (§1)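 KinomeScan competition binding panel of 468 kinases, with the compound tested at 1 µM. Each kinase's result is reported as percent activity remaining relative to a DMSO control.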

[7] = AUC (0 to infinity) in Sprague-Dawley rat at 1 mg/kg, iv; format: ADME, organism-based; design: dose 1 mg/kg, route intravenous, time infinity; conditions: in vivo
[8] = target: Platelet-derived growth factor receptor beta (Homo sapiens) (UniProt P09619); test: Inhibition of PDGFRB (unknown origin) expressed in BaF3 cells assessed as inhibition of cell proliferation after 72 hrs by CelltiterGlo assay; format: cell-based
[9] = target: Receptor-type tyrosine-protein kinase FLT3 (Homo sapiens) (UniProt P36888); conditions: MOLM-13, 0.03 to 3 uM
[10] = Mean residence time (0 to infinity) in Sprague-Dawley rat at 10 mg/kg, po; format: ADME, organism-based; conditions: in vivo
MOLM-14 [11] = test: Induction of apoptosis in human MOLM14 cells assessed as cleaved PARP level at 0.03 to 1 uM after 24 hrs by immunoblot analysis; format: functional, cell-based
[12] = AUC(0 to infinity) in Sprague-Dawley rat at 10 mg/kg, po; format: ADME, organism-based; design: dose 10 mg/kg, route oral, time infinity; conditions: in vivo
[13] = target: Receptor-type tyrosine-protein kinase FLT3 (Homo sapiens) (UniProt P36888); conditions: MOLM-14, 0.03 to 3 uM; remark: listed apart in the source
[14] = target: Tyrosine-protein kinase Srms (Homo sapiens) (UniProt Q9H3Y6); test: Inhibition of SRMS (unknown origin) assessed as remaining activity at 1 uM relative to control
In short: as §1

[15] = target: Tyrosine-protein kinase BTK (Homo sapiens, UniProt Q06187); test: Inhibition of BTK (unknown origin) by ADP-Glo assay
MOLM-14 [16] = test: Induction of apoptosis in human MOLM14 cells assessed as cleaved caspase-3 level at 0.03 to 1 uM after 24 hrs by immunoblot analysis; format: functional, cell-based
[17] = target: T1, Mast/stem cell growth factor receptor Kit (Homo sapiens, UniProt P10721); test: Inhibition of c-KIT (unknown origin) expressed in BaF3 cells assessed as inhibition of cell proliferation after 72 hrs by CelltiterGlo assay; format: cell-based
[18] = Cytotoxicity against mouse BAF3 cells assessed as cell proliferation after 72 hrs by CelltiterGlo assay; format: cell-based
[19] = tested on: Receptor-type tyrosine-protein kinase FLT3 (Homo sapiens), P36888 [UNDEFINED MUTATION]; test: Inhibition of FLT3 ITD mutant (unknown origin) expressed in BaF3 cells assessed as inhibition of cell proliferation after 72 hrs by CelltiterGlo assay; format: cell-based
[20] = Antiproliferative activity against human NB4 cells after 72 hrs by CelltiterGlo assay; format: functional; conditions: NB-4, 72 h
[21] = target: Epidermal growth factor receptor (Homo sapiens) (UniProt P00533); test: Inhibition of EGFR (unknown origin) expressed in BaF3 cells assessed as inhibition of cell proliferation after 72 hrs by CelltiterGlo assay; format: cell-based
[22] = target: Receptor-type tyrosine-protein kinase FLT3 (Homo sapiens) (UniProt P36888); conditions: MV4-11, 0.03 to 3 uM
[23] = Half life in Sprague-Dawley rat at 1 mg/kg, iv; format: ADME, organism-based; conditions: in vivo
Mus musculus = test: Toxicity in nu/nu mouse xenografted with human MV4-11 cells assessed as body weight at 12.5 to 50 mg/kg/day administered via oral gavge; format: organism-based; conditions: in vivo
In short: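 Female nu/nu mice carried established MV4-11 xenografts. Daily oral gavage of 12.5, 25.0 or 50.0 mg/kg/d, or vehicle, began once tumors reached 200 to 400 mm3. Each group had 5 animals, and body weight was tracked over a 22-day treatment period. Data are given as mean ± SEM.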

[24] = Cmax in Sprague-Dawley rat at 1 mg/kg, iv; format: ADME, organism-based; design: dose 1 mg/kg, route intravenous; conditions: in vivo
MV4-11 [25] = test: Antitumor activity against human MV4-11 cells xenografted in nu/nu mouse assessed as tumor weight at 25 mg/kg/day administered via oral gavage measured after 22 days of treatment (reference value: 2.5 g); format: functional
[26] = Antiproliferative activity against human NAMALWA cells after 72 hrs by CelltiterGlo assay; format: functional; conditions: NAMALVA
[27] = target: Tyrosine-protein kinase JAK3 (Homo sapiens) (UniProt P52333); test: Inhibition of JAK3 (unknown origin) expressed in BaF3 cells assessed as inhibition of cell proliferation after 72 hrs by CelltiterGlo assay; format: cell-based
[28] = tested on: Receptor-type tyrosine-protein kinase FLT3 (Homo sapiens), P36888 [UNDEFINED MUTATION]; conditions: BaF3
[29] = target: Receptor tyrosine-protein kinase erbB-3 (Homo sapiens) (UniProt P21860); test: Inhibition of ERBB3 (unknown origin) assessed as remaining activity at 1 uM relative to control
In short: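 KinomeScan competitive binding panel of 468 kinases. Compound tested at a single 1 µM concentration. Read-out is percent of kinase activity remaining relative to a DMSO control.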

[30] = tested on: Receptor-type tyrosine-protein kinase FLT3 (Homo sapiens), P36888 [D835V]; conditions: BaF3
[31] = Half life in Sprague-Dawley rat at 10 mg/kg, po; format: ADME, organism-based; conditions: in vivo
[32] = target: Proto-oncogene tyrosine-protein kinase receptor Ret (Homo sapiens) (UniProt P07949); test: Inhibition of RET (unknown origin) assessed as remaining activity at 1 uM relative to control
In short: as §1

[33] = Antiproliferative activity against human SU-DHL-2 cells after 72 hrs by CelltiterGlo assay; format: functional; conditions: SU-DHL-2, 72 h
[34] = target: T1, Mast/stem cell growth factor receptor Kit; test: Inhibition of c-KIT (unknown origin) by ADP-Glo assay
In short: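 Biochemical activity assay in ADP-Glo format using purified c-KIT kinase protein. It was run to confirm the binding-panel findings.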

[35] = Tmax in Sprague-Dawley rat at 10 mg/kg, po; format: ADME, organism-based; conditions: in vivo
[36] = Antiproliferative activity against human MOLM13 cells after 72 hrs by CelltiterGlo assay; format: functional; conditions: MOLM-13, 72 h
[37] = Mean residence time (0 to infinity) in Sprague-Dawley rat at 1 mg/kg, iv; format: ADME, organism-based; conditions: in vivo

T1 sequence (P10721 whole entry): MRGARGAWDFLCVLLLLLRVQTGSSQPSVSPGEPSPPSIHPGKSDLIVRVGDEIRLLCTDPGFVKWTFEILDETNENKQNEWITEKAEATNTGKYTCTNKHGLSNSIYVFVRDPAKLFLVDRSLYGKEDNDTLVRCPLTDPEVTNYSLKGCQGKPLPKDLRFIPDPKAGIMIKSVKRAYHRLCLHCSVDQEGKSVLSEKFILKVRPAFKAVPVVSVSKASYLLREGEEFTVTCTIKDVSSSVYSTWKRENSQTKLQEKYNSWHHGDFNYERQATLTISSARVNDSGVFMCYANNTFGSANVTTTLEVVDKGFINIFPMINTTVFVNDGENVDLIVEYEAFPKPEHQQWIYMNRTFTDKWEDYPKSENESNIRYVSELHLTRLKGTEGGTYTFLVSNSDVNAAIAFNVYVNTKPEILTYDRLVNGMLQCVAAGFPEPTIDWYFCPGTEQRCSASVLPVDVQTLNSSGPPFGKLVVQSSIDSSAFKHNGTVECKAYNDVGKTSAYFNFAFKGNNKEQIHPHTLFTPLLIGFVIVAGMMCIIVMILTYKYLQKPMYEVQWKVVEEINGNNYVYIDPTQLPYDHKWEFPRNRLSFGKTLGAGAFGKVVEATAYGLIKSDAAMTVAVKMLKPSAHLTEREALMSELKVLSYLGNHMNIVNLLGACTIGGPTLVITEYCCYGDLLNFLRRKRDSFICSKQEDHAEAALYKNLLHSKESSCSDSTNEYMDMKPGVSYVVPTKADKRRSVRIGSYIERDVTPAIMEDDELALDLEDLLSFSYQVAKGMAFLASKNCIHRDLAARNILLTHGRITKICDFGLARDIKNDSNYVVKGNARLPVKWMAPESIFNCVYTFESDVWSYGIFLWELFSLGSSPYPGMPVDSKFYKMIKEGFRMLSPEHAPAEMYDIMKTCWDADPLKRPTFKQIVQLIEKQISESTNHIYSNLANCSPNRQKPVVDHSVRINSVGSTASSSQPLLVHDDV
Tyrosine-protein kinase Lck (Homo sapiens), sequence (P06239 2-509 limits assumed): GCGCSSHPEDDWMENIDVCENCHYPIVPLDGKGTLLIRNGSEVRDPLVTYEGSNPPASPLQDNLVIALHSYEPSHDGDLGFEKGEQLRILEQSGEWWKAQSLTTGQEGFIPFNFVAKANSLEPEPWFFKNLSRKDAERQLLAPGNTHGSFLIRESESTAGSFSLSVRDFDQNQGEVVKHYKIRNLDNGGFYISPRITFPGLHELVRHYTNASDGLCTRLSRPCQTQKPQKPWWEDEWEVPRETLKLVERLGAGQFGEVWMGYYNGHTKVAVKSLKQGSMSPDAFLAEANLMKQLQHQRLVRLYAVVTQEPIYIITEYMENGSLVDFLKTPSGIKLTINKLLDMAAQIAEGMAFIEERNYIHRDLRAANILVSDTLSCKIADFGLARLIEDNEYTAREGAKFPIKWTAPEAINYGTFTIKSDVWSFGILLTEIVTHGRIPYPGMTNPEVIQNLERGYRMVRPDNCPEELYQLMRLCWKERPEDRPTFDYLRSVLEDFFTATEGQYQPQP
Receptor tyrosine-protein kinase erbB-3 (Homo sapiens), sequence (P21860 whole entry): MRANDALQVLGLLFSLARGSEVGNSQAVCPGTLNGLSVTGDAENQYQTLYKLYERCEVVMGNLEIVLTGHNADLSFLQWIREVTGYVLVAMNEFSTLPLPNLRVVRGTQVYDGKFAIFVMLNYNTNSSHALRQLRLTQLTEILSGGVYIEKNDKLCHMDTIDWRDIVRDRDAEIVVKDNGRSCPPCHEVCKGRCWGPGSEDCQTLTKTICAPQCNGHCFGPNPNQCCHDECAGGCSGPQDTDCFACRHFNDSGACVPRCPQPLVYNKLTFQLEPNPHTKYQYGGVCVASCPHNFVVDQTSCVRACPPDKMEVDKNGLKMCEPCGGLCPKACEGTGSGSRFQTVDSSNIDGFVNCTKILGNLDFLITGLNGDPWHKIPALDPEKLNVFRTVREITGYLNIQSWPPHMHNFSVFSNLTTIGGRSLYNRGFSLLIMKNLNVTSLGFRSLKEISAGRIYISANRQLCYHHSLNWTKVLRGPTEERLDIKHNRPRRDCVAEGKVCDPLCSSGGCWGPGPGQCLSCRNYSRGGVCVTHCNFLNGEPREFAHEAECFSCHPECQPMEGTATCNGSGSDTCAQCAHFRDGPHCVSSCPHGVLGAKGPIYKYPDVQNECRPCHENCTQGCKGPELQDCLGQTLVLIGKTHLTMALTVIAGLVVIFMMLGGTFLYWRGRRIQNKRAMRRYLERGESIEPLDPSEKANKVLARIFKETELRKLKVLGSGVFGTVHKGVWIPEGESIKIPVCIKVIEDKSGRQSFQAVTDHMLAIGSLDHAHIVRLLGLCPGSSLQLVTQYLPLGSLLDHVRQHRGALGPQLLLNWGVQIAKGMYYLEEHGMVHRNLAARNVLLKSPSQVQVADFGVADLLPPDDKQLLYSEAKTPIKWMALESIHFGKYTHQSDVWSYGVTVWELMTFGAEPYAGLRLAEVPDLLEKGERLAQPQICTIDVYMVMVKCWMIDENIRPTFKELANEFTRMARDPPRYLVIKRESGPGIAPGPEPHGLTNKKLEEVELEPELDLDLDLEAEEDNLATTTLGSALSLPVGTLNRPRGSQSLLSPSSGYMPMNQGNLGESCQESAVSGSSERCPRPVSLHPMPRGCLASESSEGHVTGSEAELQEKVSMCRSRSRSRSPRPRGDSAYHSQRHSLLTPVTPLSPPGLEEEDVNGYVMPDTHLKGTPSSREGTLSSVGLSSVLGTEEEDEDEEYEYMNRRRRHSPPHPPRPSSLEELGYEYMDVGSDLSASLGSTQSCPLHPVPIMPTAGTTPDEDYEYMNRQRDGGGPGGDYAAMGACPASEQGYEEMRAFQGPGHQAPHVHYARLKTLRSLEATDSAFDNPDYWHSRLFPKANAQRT
Tyrosine-protein kinase BTK, sequence (Q06187 whole entry): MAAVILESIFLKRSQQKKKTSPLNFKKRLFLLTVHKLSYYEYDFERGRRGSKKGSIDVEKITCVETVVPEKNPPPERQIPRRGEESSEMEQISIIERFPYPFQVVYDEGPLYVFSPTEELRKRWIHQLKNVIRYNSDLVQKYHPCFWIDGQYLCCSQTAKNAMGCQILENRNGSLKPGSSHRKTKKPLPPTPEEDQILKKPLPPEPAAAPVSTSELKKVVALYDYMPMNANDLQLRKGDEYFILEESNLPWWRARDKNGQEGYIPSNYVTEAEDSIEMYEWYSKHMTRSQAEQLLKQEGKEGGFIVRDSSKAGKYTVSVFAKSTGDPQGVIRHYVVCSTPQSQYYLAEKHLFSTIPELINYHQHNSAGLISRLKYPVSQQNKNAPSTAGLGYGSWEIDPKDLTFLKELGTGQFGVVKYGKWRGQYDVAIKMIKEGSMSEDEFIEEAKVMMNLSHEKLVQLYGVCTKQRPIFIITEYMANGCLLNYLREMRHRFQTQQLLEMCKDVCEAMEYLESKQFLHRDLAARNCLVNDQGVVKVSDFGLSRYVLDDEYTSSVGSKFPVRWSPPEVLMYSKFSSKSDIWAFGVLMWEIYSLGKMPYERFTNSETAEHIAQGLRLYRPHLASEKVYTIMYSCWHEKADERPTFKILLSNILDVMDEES
Tyrosine-protein kinase JAK3 (Homo sapiens), sequence (P52333 whole entry): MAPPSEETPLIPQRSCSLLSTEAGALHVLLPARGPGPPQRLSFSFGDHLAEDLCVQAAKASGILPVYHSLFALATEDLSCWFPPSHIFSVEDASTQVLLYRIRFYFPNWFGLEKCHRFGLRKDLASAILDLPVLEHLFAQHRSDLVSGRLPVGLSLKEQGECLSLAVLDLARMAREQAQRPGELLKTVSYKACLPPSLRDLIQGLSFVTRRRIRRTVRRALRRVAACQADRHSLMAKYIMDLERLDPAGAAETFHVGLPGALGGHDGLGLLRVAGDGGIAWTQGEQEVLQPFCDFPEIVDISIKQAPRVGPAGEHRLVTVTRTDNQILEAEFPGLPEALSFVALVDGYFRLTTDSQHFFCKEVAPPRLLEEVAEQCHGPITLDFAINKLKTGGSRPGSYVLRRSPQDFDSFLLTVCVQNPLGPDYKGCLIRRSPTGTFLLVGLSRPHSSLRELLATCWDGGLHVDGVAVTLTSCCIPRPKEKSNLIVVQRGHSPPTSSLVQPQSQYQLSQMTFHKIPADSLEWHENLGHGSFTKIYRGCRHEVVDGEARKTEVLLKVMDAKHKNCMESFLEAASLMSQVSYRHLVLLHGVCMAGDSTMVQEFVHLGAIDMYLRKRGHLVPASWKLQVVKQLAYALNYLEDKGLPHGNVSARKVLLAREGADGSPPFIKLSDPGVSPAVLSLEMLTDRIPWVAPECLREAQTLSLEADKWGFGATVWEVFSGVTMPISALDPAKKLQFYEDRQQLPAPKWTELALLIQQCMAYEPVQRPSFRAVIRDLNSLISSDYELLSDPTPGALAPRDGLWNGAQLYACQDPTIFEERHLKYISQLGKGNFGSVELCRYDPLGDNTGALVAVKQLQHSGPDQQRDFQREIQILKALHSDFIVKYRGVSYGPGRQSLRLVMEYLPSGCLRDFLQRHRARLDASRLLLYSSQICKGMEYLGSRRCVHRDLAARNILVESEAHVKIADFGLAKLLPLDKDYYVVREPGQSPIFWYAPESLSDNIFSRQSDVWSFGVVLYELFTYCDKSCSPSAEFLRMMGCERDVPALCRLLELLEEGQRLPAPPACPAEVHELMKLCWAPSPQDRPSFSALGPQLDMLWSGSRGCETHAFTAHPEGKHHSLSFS
Tyrosine-protein kinase Srms (Homo sapiens), sequence (Q9H3Y6 whole entry): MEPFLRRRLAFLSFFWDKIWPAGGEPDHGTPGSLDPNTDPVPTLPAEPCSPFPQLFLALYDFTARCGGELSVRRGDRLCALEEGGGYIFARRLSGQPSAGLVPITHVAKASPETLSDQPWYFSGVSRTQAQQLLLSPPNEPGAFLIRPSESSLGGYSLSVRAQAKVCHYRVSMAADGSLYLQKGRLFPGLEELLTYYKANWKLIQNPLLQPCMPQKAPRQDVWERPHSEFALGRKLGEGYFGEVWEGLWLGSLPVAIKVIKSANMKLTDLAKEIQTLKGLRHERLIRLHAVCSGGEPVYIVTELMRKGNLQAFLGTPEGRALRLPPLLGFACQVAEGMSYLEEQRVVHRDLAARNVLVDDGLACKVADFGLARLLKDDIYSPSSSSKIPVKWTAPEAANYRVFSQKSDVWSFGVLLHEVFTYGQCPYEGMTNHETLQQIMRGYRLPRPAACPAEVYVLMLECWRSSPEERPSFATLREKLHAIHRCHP

Which results are given for `CN(C)CC(=O)N1CCC[C@@H](n2nc(-c3ccc(Oc4ccccc4)cc3)c3c(N)ncnc32)C1`?
inhibition [1]: Active; GI50 (MV4-11 [2]): 22 nM; GI50 [3]: 9700 nM; GI50 [4]: 4 nM; AUC(0-t) [5]: 607 ng·h/mL; Activity [6]: 0%; AUC(0-inf) [7]: 619 ng·h/mL; GI50 [8]: 680 nM; inhibition [9]: Active; MRT inf [10]: 2.75 h; Activity (MOLM-14 [11]): Active; AUCinf [12]: 1880 ng·h/mL; inhibition [13]: Active; Activity [14]: 0%; IC50 [15]: 421 nM; Activity (MOLM-14 [16]): Active; GI50 [17]: 1900 nM; GI50 at 72 h [18]: 4900 nM; GI50 [19]: 11 nM; GI50 [20]: 3800 nM; GI50 [21]: 1800 nM; inhibition [22]: Active; half-life [23]: 1.38 h; Activity (Mus musculus): Non-toxic; Cmax [24]: 1500 ng/mL; Activity (MV4-11 [25]): 0.94 g; GI50 [26]: 6400 nM; GI50 [27]: 2500 nM; GI50 [28]: 170 nM; Activity [29]: 0.05%; GI50 [30]: 3 nM; half-life [31]: 1.24 h; Activity [32]: 0.4%; GI50 [33]: 5500 nM; IC50 [34]: 559 nM; Tmax [35]: 1.67 h; GI50 [36]: 21 nM; MRT inf [37]: 1.15 h
